Measured values published in ChEMBL document CHEMBL1122615, “Design and synthesis of naltrexone-derived affinity labels with nonequilibrium opioid agonist and antagonist activities. Evidence for the existence of different mu receptor subtypes in different tissues” (J Med Chem, 1984).
Where “and” joins values, the source holds several entries; their conditions need not be identical. Identical values can stand only once. Calls of active or inactive are those of the source. No cut-off for these calls is given here.

How the values were obtained:
[1] = The relative rate (to beta FNA) in the reaction of Michael acceptors with cysteine at pH 7.4 at 25 degree Celsius in the presence of 13 fold excess cysteine was reported for half-life.; format: ADME
Outline: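 Reaction with a 13-fold excess of cysteine at pH 7.4, 25 °C under rapid stirring; aliquots quenched by acidification to pH 1 at timed intervals. Remaining compound quantified by reversed-phase HPLC (UV 254 nm, internal standard), four intervals in duplicate. Half-life taken from the slope of log amount remaining vs time; rate expressed relative to β-FNA.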

Cavia porcellus [2] = species on record: Cavia porcellus; experiment: The agonist potency in the guinea pig ileal longitudinal muscle preparation (GPI) was determined relative to morphine as control; format: functional, Muscle tissue
Mus musculus [3] = species on record: Mus musculus; experiment: (§1) The agonist potency was assessed by measuring the inhibition of contraction at a single concentration (200 nM).; format: functional
[4] = molecular target: Mu-type opioid receptor (Mus musculus) (UniProt P42866); experiment: Irreversible antagonist activity at mouse vas deferens mu receptor against DADLE after 30 min at 200 nM; format: functional, tissue-based
[5] = molecular target: Mu-type opioid receptor (Homo sapiens) (UniProt P35372); experiment: Irreversible antagonist activity at mu receptor by determining by ileal response to morphine after 30 min incubation at 20 nM; format: functional
[6] = molecular target: Mu-type opioid receptor (Homo sapiens) (UniProt P35372); experiment: Compound was tested for irreversible antagonist activity at mu receptor by determining by MVD response to morphine after 30 min incubation at 200 nM; format: functional
Cavia porcellus [7] = species on record: Cavia porcellus; experiment: Compound was tested for persistent effect, percent inhibition of twitch that is not reversed by >=20 washings following 30 -min incubation at 20 nM; none; format: functional
[8] = molecular target: Kappa-type opioid receptor (Homo sapiens) (UniProt P41145); experiment: Irreversible antagonist activity at kappa receptor as ileal response to ethylketazocine after 30 min incubation at 20 nM; format: functional
Cavia porcellus [9] = species on record: Cavia porcellus; experiment: Compound was tested for persistent effect, percent inhibition of twitch that is not reversed by >=20 washings following 30 -min incubation at 20 nM; format: functional
Mus musculus [10] = species on record: Mus musculus; experiment: The agonist potency was assessed by measuring the inhibition of contraction at a single concentration (200 nM); format: functional
Mus musculus [11] = species on record: Mus musculus; experiment: Compound was tested for persistent effect, percent inhibition contraction that is not reversed significantly by >=20 washings following a 30 min incubation at 200 nM.; format: functional
[12] = molecular target: Mu-type opioid receptor (Homo sapiens) (UniProt P35372); experiment: Compound was tested for irreversible antagonist activity at mu receptor by determining by MVD response to DADLE after 30 min incubation at 20 nM; format: functional
Mus musculus [13] = species on record: Mus musculus; experiment: Compound was tested for persistent effect, percent inhibition contraction that is not reversed significantly by >=20 washings following a 30 min incubation at 20 nM.; format: functional
[14] = molecular target: Mu-type opioid receptor (Homo sapiens) (UniProt P35372); experiment: Compound was tested for irreversible antagonist activity at mu receptor by determining by MVD response to DADLE after 30 min incubation at […]; format: functional
[15] = molecular target: Mu-type opioid receptor (Homo sapiens) (UniProt P35372); experiment: Compound was tested for irreversible antagonist activity at mu receptor by determining by MVD response to morphine after 30 min incubation at 20 nM; format: functional
Cavia porcellus [16] = species on record: Cavia porcellus; experiment: Evaluated for the inhibition concentration in the guinea pig ileal longitudinal muscle preparation (GPI); format: functional, Muscle tissue
[17] = molecular target: Mu-type opioid receptor (Homo sapiens) (UniProt P35372); experiment: Compound was tested for irreversible antagonist activity at mu receptor by determining by MVD response to DADLE after 30 min incubation at 100 nM; format: functional
[18] = molecular target: Mu-type opioid receptor (Homo sapiens) (UniProt P35372); experiment: Compound was tested for irreversible antagonist activity at mu receptor by determining by ileal response to morphine after 30 min incubation at 1000 nM; format: functional
[19] = molecular target: Mu-type opioid receptor (Homo sapiens) (UniProt P35372); experiment: Compound was tested for irreversible antagonist activity at mu receptor by determining by MVD response to morphine after 30 min incubation at 100 nM; format: functional
[20] = molecular target: Kappa-type opioid receptor (Homo sapiens) (UniProt P41145); experiment: (§2) Compound was tested for irreversible antagonist activity at kappa receptor by determining by ileal response to ethylketazocine after 30 min incubation at 1000 nM; format: functional
Cavia porcellus [21] = species on record: Cavia porcellus; experiment: (§3) Compound was tested for persistent effect, percent inhibition of twitch that is not reversed by >=20 washings following 30 -min incubation at 200 nM; format: functional
[22] = molecular target: Kappa-type opioid receptor (Homo sapiens) (UniProt P41145); experiment: Compound was tested for irreversible antagonist activity at kappa receptor by determining by ileal response to ethylketazocine after 30 min incubation at 20 nM; format: functional
[23] = molecular target: Mu-type opioid receptor (Homo sapiens) (UniProt P35372); experiment: Compound was tested for irreversible antagonist activity at mu receptor by determining by ileal response to morphine after 30 min incubation at 20 nM; format: functional
Cavia porcellus [24] = species on record: Cavia porcellus; experiment: as §3; format: functional; remark: listed apart in the source
Mus musculus [25] = species on record: Mus musculus; experiment: as §1; format: functional; remark: listed apart in the source
Mus musculus [26] = species on record: Mus musculus; experiment: Compound was tested for persistent effect, percent inhibition contraction that is not reversed significantly by >=20 washings following a 30 min incubation at 3 nM.; format: functional
[27] = molecular target: Kappa-type opioid receptor (Homo sapiens) (UniProt P41145); experiment: Compound was tested for irreversible antagonist activity at kappa receptor by determining by ileal response to ethylketazocine after 30 min incubation at 10 nM; format: functional
[28] = molecular target: Kappa-type opioid receptor (Homo sapiens) (UniProt P41145); experiment: Compound was tested for irreversible antagonist activity at kappa receptor by determining by ileal response to ethylketazocine after 30 min incubation at 200 nM; format: functional
[29] = molecular target: Mu-type opioid receptor (Homo sapiens) (UniProt P35372); experiment: Compound was tested for irreversible antagonist activity at mu receptor by determining by ileal response to morphine after 30 min incubation at 10 nM; format: functional
[30] = molecular target: Mu-type opioid receptor (Homo sapiens) (UniProt P35372); experiment: Compound was tested for irreversible antagonist activity at mu receptor by determining by ileal response to morphine after 30 min incubation at 200 nM; format: functional
[31] = molecular target: Mu-type opioid receptor (Homo sapiens) (UniProt P35372); experiment: Compound was tested for irreversible antagonist activity at mu receptor by determining by MVD response to DADLE after 30 min incubation at 3 nM; format: functional
Mus musculus [32] = species on record: Mus musculus; experiment: The agonist potency was assessed by measuring the inhibition of contraction at a single concentration (30 nM).; format: functional
[33] = molecular target: Mu-type opioid receptor (Homo sapiens) (UniProt P35372); experiment: Compound was tested for irreversible antagonist activity at mu receptor by determining by MVD response to DADLE after 30 min incubation at 30 nM; format: functional
[34] = as §2; format: functional
[35] = molecular target: Mu-type opioid receptor (Homo sapiens) (UniProt P35372); experiment: Compound was tested for irreversible antagonist activity at mu receptor by determining by MVD response to Morphine after 30 min incubation at 200 nM; format: functional
[36] = molecular target: Mu-type opioid receptor (Homo sapiens) (UniProt P35372); experiment: Compound was tested for irreversible antagonist activity at mu receptor by determining by MVD response to ethylketazocine after 30 min incubation at 200 nM; format: functional
Cavia porcellus [37] = species on record: Cavia porcellus; experiment: Compound was tested for persistent effect, percent inhibition of twitch that is not reversed by >=20 washings following 30 -min incubation at 200 nM; none; format: functional
[38] = molecular target: Mu-type opioid receptor (Homo sapiens) (UniProt P35372); experiment: Compound was tested for irreversible antagonist activity at mu receptor by determining by MVD response to DADLE after 30 min incubation at 10 nM; format: functional

Sequence of Kappa-type opioid receptor (Homo sapiens) (P41145 whole entry): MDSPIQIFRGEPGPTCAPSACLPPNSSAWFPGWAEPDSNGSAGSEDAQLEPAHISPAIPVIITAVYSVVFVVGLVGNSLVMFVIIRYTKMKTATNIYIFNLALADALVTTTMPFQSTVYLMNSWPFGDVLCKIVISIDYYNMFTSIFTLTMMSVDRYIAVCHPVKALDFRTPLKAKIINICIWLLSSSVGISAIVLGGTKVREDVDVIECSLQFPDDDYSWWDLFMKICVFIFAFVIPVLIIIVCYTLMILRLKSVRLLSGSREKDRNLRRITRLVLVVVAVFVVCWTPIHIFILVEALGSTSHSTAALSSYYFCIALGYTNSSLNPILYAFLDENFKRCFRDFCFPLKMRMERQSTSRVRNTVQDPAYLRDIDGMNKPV
Sequence of Mu-type opioid receptor (Homo sapiens) (P35372 whole entry): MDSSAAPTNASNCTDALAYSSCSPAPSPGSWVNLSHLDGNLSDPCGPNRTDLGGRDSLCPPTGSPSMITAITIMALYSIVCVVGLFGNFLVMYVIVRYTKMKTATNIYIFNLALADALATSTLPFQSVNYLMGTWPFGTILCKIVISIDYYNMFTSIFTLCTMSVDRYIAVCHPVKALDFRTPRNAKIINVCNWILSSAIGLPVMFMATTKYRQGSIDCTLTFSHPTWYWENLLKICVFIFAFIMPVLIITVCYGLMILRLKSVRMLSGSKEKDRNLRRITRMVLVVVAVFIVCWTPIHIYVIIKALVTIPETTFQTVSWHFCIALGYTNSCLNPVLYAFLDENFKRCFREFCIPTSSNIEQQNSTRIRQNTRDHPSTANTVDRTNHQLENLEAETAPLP
Sequence of Mu-type opioid receptor (Mus musculus) (P42866 whole entry): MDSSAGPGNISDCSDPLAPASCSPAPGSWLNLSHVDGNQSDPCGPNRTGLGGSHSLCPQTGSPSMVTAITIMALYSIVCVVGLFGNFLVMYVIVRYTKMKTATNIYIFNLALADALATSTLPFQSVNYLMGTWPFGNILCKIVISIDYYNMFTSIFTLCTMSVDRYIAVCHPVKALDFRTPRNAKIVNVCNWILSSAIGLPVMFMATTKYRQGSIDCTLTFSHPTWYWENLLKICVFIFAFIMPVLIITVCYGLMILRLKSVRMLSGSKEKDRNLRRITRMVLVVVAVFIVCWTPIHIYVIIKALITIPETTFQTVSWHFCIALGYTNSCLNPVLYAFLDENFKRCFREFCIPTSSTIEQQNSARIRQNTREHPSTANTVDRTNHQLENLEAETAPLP

Row | Compound | Relative rate [1] | Potency (Cavia porcellus [2]) | Agonist potency (Mus musculus [3]) | Ratio [4] | Ratio [5] | Ratio [6] | Ratio [8] | Ratio [28] | Ratio [30] | also measured
1 | CC(=O)/C=C/C(=O)N[C@@H]1CCC2(O)C3Cc4ccc(O)c5c4C2(CCN3CC2CC2)C1O5 (stereo not given in full) | 225 | 4.5 | 31 | 5 | 12.5 | 30 | 0.9 | – | – | inhibition (Cavia porcellus [7]): inactive
2 | O=C(N[C@@H]1CC[C@@]2(O)[C@H]3Cc4ccc(O)c5c4[C@@]2(CCN3CC2CC2)[C@H]1O5)c1ccccc1 | – | 201 | – | 1 | 1.4 | 1.9 | 0.91 | – | – | Inhibition (Cavia porcellus [9]): 39%; Agonist potency (Mus musculus [10]): 29 nM; Inhibition (Mus musculus [11]): 50%; Ratio [12]: 2.3
3 | C#CC(=O)N[C@@H]1CCC2(O)C3Cc4ccc(O)c5c4C2(CCN3CC2CC2)C1O5 (stereo not given in full) | – | 56 | – | 1.3 | 2.6 | – | 0.84 | – | – | Inhibition (Cavia porcellus [9]): 53%; Inhibition (Mus musculus [13]): 50%; Ratio [12]: 1.06; Ratio [14]: 1.5; Ratio [15]: 5
4 | CCOc1ccc2c(c1)C1(C)CCN(CC3CC3)C(C2=O)C1C (stereo not given) [ETHYLKETAZOCINE] | – | – | – | – | – | – | – | – | – | IC50 (Cavia porcellus [16]; Cavia porcellus, Muscle tissue): 9.73 nM
5 | COC(=O)/C=C/C(=O)N[C@@H]1CC[C@@]2(O)[C@H]3Cc4ccc(O)c5c4[C@@]2(CCN3CC2CC2)[C@H]1O5 | 1 | 5 | – | 1.1 | 6 | 10.6 | 1 | – | – | Ratio [17]: 1.8; Ratio [18]: 18.8; Ratio [19]: 3.9; Ratio [20]: 1.3
6 | COC(=O)CCC(=O)N[C@@H]1CCC2(O)C3Cc4ccc(O)c5c4C2(CCN3CC2CC2)C1O5 (stereo not given in full) | – | 5.3 | – | – | – | – | – | – | – | Inhibition (Cavia porcellus [21]): 10%; Ratio [22]: 1; Ratio [23]: 0.92
7 | 6beta-[(Chloromercuri)acetamido]-17-(cyclopropyl-methyl)-4,5alpha-epoxy-3,14-duhydroxymorphinan Methanesulphonate [listing 1 of 2 here] | – | – | – | 2.6 and 0.9 | – | 0.57 | 1 | 1.3 | 4.2 | Potency (Cavia porcellus [2]; Muscle tissue): 50; inhibition (Cavia porcellus [24]): 26%; Potency (Mus musculus [25]): 54 nM; inhibition (Mus musculus [26]): 20%; Ratio [27]: 0.74; Ratio [29]: 0.75; Ratio [31]: 1.1; Ratio [23]: 1.2
8 | C=CCN1CCC23c4c5ccc(O)c4OC2[C@H](NC(=O)/C=C/C(=O)OC)CCC3(O)C1C5 (stereo not given in full) | – | 5.8 | – | 1.1 | 2.2 | 4 | 1 | – | 6.4 | Inhibition (Cavia porcellus [21]): 40%; Agonist potency (Mus musculus [32]): 34; Ratio [33]: 1.7; Ratio [34]: 1.9
9 | O=C(CN1C(=O)C=CC1=O)N[C@@H]1CCC2(O)C3Cc4ccc(O)c5c4C2(CCN3CC2CC2)C1O5 (stereo not given in full) | 450 | 0.6 | 240 nM | 1.8 | 1.5 | – | 0.71 | 0.92 | 3.3 | Inhibition (Cavia porcellus [21]): 59%; Inhibition (Cavia porcellus [9]): 21%; Ratio [35]: 30; Ratio [36]: 0.71
10 | COC(=O)C=CC(=O)N[C@@H]1CCC2(O)C3Cc4ccc(O)c5c4C2(CCN3CC2CC2)C1O5 (stereo not given in full) | 0.5 | – | – | – | – | – | – | – | – | –
11 | C=C(Cl)C(=O)N[C@@H]1CCC2(O)C3Cc4ccc(O)c5c4C2(CCN3CC2CC2)C1O5 (stereo not given in full) | 0.4 | 1.1 | – | 1.6 | 13.4 | 6 | 0.93 | 0.88 | – | inhibition (Cavia porcellus [37]): inactive; Agonist potency (Mus musculus [10]): 44
12 | 6beta-[(Chloromercuri)acetamido]-17-(cyclopropyl-methyl)-4,5alpha-epoxy-3,14-duhydroxymorphinan Methanesulphonate [listing 2 of 2 here] | – | – | – | – | – | – | – | – | – | IC50 (Cavia porcellus [16]): 300 nM
13 | O=C(N[C@@H]1CCC2(O)C3Cc4ccc(O)c5c4C2(CCN3CC2CC2)C1O5)C(=O)c1ccccc1 (stereo not given in full) | – | 24 | 51 | 0.87 | 1.48 | 6.5 | 0.93 | – | – | Inhibition (Cavia porcellus [9]): 22%; Inhibition (Mus musculus [13]): 44%; Ratio [38]: 0.56; Ratio [12]: 0.51
14 | O=C(CSSc1ccccc1[N+](=O)[O-])N[C@@H]1CCC2(O)C3Cc4ccc(O)c5c4C2(CCN3CC2CC2)C1O5 (stereo not given in full) | – | 1.1 | 70 | 0.98 | 1.3 | 1.8 | 0.5 | 1.3 | 2.5 | inhibition (Cavia porcellus [37]): inactive
15 | O=C(CBr)N[C@@H]1CCC2(O)C3Cc4ccc(O)c5c4C2(CCN3CC2CC2)C1O5 (stereo not given in full) | – | 58 | 31 | 1.5 | 3.3 | 1.4 | 0.73 | 0.78 | 1.7 | Inhibition (Mus musculus [11]): 20%
16 | O=C1C=CC(=O)N1[C@@H]1CCC2(O)C3Cc4ccc(O)c5c4C2(CCN3CC2CC2)C1O5 (stereo not given in full) | 450 | 2 | 52 | 0.81 | 1.3 | 1.1 | 0.94 | 1.4 | 1.3 | Inhibition (Mus musculus [11]): 35%
